Series [1] can be described thus: Stability assessed as half life at pH 8.0 in presence of calf intestine alkaline phosphatase. The series is classed as ADME, tissue-based. The conditions noted are these: cattle. The method in brief:
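Prodrug in 50 mM sodium phosphate pH 7.4 was incubated with calf intestinal alkaline phosphatase (0.000125 units/µL) in 10 mM Tris pH 8.0 at 37 °C for 30 min. Reactions were quenched with NaCl and MeOH/acetonitrile, held on ice for 30 min and centrifuged. Dephosphorylation half-life is in minutes.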

A short description of series [2]: Aqueous solubility in water by shake flask method. The series is classed as physicochemical. Put shortly:
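Solubility: about 5 mg solid per 1 mL deionized water, unbuffered, in triplicate. Samples were vortexed, sonicated and protected from light, then tumbled at 25 °C for 1 day. They were centrifuged, filtered and diluted, and analyzed by HPLC with UV detection at 215 nm.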

Series [3] is described as follows: Chemical stability assessed as half life at pH 2 by HPLC. The series is classed as physicochemical. The following applies: buffer.
Series [4] is described as follows: Half life in rat at 5 mg/kg, iv. The series is classed as ADME, organism-based. Further details: dose 5 mg/kg, route intravenous. The following applies: in vivo.
Series [5] is described as follows: Clearance in rat at 5 mg/kg, iv. The conditions noted are these: in vivo. Further details: dose 5 mg/kg, route intravenous. The series is classed as ADME, organism-based.
The nature of series [6]: Chemical stability assessed as half life at pH 9 by HPLC. The series is classed as physicochemical. The following applies: buffer.
A short description of series [7]: Chemical stability assessed as half life at pH 5 by HPLC. The series is classed as physicochemical. The following applies: buffer.
Series [8] in a line: Chemical stability assessed as half life at pH 7.4 by HPLC. The series is classed as physicochemical. The following applies: buffer.
Series [9] is described as follows: AUC in Sprague-Dawley rat plasma at 5 mg/kg, po coadministered with RTV. Further details: dose 5 mg/kg, route oral. The series is classed as ADME, organism-based. Put shortly:
(§1)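 Male Sprague-Dawley-derived rats (0.25-0.35 kg, n = 3) were given oral gavage doses equivalent to 5 mg/kg parent (5 mg equiv/kg). Prodrugs were given in 5% dextrose in water. Parents were given in ethanol/propylene glycol formulation. For LPV species, a 5 mg/kg RTV gavage dose was given first. Plasma was analyzed by reversed-phase HPLC with an internal standard. Cmax is in µg/mL and AUC in µg·h/mL.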

Series [10] can be described thus: Cmax in Sprague-Dawley rat plasma at 5 mg/kg, po coadministered with RTV. The series is classed as ADME, organism-based. Further details: dose 5 mg/kg, route oral. The method in brief:
as §1

For a further series, the system named is Rattus norvegicus. As to the kind of experiment: AUC in Sprague-Dawley rat plasma at 5 mg/kg, po. The series is classed as ADME, organism-based. Further details: dose 5 mg/kg, route oral. The conditions noted are these: in vivo. The method in brief:
as §1

A short description of series [11]: Cmax in po dosed Beagle dog at dose molar equivalent to 5 mg/kg RTV coadministered with LPV dosed as 5% dextrose containing solution. The series is classed as ADME, organism-based, Canis lupus familiaris. Further details: dose 5 mg/kg, route oral. The conditions noted are these: in vivo. Put shortly:
(§2)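 Male and female beagle dogs (8-12 kg, n = 3) were dosed orally at 5 mg equiv/kg of parent. Parents were dissolved in 5% dextrose with 20% ethanol, 30% propylene glycol and 2 equiv methanesulfonic acid. Prodrugs were dissolved in 5% dextrose. Plasma was measured by reversed-phase HPLC with an internal standard. Cmax is in µg/mL and AUC in µg·h/mL.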

Series [12] can be described thus: Cmax in po dosed Beagle dog at dose molar equivalent to 5 mg/kg RTV coadministered with LPV-OMP dosed as 5% dextrose containing solution. The series is classed as ADME, organism-based, Canis lupus familiaris. Further details: dose 5 mg/kg, route oral. The following applies: in vivo. The method in brief:
as §2

Series [13] is described as follows: AUC in po dosed Beagle dog at dose molar equivalent to 5 mg/kg RTV coadministered with LPV-OMP dosed as 5% dextrose containing solution. The series is classed as ADME, organism-based, Canis lupus familiaris. Further details: dose 5 mg/kg, route oral. The conditions noted are these: plasma. Put shortly: as §2
A short description of series [14]: AUC in po dosed Beagle dog at dose molar equivalent to 5 mg/kg RTV coadministered with LPV dosed as 5% dextrose containing solution. The series is classed as ADME, organism-based, Canis lupus familiaris. The arrangement: dose 5 mg/kg, route oral. The conditions noted are these: plasma. Put shortly: as §2

≈ marks a conversion by molar mass, not a printed value.

As to `CC(C)c1nc(CN(C)C(=O)N[C@H](C(=O)N[C@@H](Cc2ccccc2)C[C@H](OCOP(=O)([O-])[O-])[C@H](Cc2ccccc2)NC(=O)OCc2cncs2)C(C)C)cs1.[Na+].[Na+]`, the half-life was 7 min in series [1] and 516 min in series [3]. The same compound showed a thermodynamic solubility in series [2] greater than 5000 µg/mL.

Consider `Cc1cccc(C)c1OCC(=O)N[C@@H](Cc1ccccc1)[C@H](C[C@H](Cc1ccccc1)NC(=O)[C@H](C(C)C)N1CCCNC1=O)OCOP(=O)([O-])[O-].[Na+].[Na+]`, for which the results for the half-life in [1] and in series [3] were 13.9 min and 468 min, respectively. The compound also displayed a thermodynamic solubility in series [2] greater than 5000 µg/mL.

On to `CC(C)c1nc(CN(C)C(=O)N[C@H](C(=O)N[C@@H](Cc2ccccc2)C[C@H](OP(=O)([O-])[O-])[C@H](Cc2ccccc2)NC(=O)OCc2cncs2)C(C)C)cs1.[Na+].[Na+]`, for which the half-life in series [4] was 13.8 min. The clearance in series [5] was 43 mL/min/kg.

`CCCC(O[C@@H](C[C@H](Cc1ccccc1)NC(=O)[C@@H](NC(=O)N(C)Cc1csc(C(C)C)n1)C(C)C)[C@H](Cc1ccccc1)NC(=O)OCc1cncs1)OP(=O)([O-])[O-].[Na+].[Na+]` (stereo not given in full): in series [1], the half-life is 31.7 min.

Turning to `CC(O[C@@H](C[C@H](Cc1ccccc1)NC(=O)[C@@H](NC(=O)N(C)Cc1csc(C(C)C)n1)C(C)C)[C@H](Cc1ccccc1)NC(=O)OCc1cncs1)OP(=O)([O-])[O-].[Na+].[Na+]` (stereo not given in full), the half-life in series [6] was greater than 100 days; in series [1] it was 14.8 min; in series [7], 76 min; in series [8], 12 days; in series [3], less than 15 min. Also, the solubility (thermodynamic) in [2] is greater than 5000 µg/mL.

With `CC(C)c1nc(CN(C)C(=O)N[C@H](C(=O)N[C@@H](Cc2ccccc2)C[C@H](OC(OP(=O)([O-])[O-])C(C)C)[C@H](Cc2ccccc2)NC(=O)OCc2cncs2)C(C)C)cs1.[Na+].[Na+]` (stereo not given in full), the half-life in [1] is greater than 30 min.

Take `Cc1cccc(C)c1OCC(=O)N[C@@H](Cc1ccccc1)[C@H](C[C@H](Cc1ccccc1)NC(=O)[C@H](C(C)C)N1CCCNC1=O)OC(C)OP(=O)([O-])[O-].[Na+].[Na+]` (stereo not given in full): the half-life was greater than 100 days in series [6]; 20.4 min in [1]; 133 min in series [7]; 19 days in series [8]; less than 15 min in series [3]. In series [2], this compound yielded a thermodynamic solubility greater than 5000 µg/mL.

`Cc1cccc(C)c1OCC(=O)N[C@@H](Cc1ccccc1)[C@@H](O)C[C@H](Cc1ccccc1)NC(=O)[C@H](C(C)C)N1CCCNC1=O` [LOPINAVIR]: the thermodynamic solubility in [2] worked out at 7 µg/mL (≈ 11.1 µM). For the same compound, the AUC in [9] was found to be 9280 ng·h/mL. For the same compound, the Cmax in [10] came to 1550 ng/mL.

On to `CC(C)c1nc(CN(C)C(=O)N[C@H](C(=O)N[C@@H](Cc2ccccc2)C[C@H](O)[C@H](Cc2ccccc2)NC(=O)OCc2cncs2)C(C)C)cs1` [RITONAVIR], for which the results for the AUC (in the series with Rattus norvegicus; in series [13]; in series [14]) were 3530 ng·h/mL, 4430 ng·h/mL and 2190 ng·h/mL, respectively. In addition, the Cmax in [11] worked out at 1320 ng/mL; in series [12], 2130 ng/mL.

The values are drawn from ChEMBL document CHEMBL1138456 (J Med Chem, 2009).
